# Test results from ChEMBL document CHEMBL2417474, “Synthesis, antiproliferative and anti-inflammatory activities of some novel 6-aryl-2-(p-(methanesulfonyl)phenyl)-4,5-dihydropyridazi-3(2H)-ones” (Eur J Med Chem, 2013).
# Columns and labels:
# Assay type in all cases: functional
# OVCAR-5 [1] = experiment: Growth inhibition of human OVCAR5 cells assessed as cell growth at 10 uM after 48 hrs by sulforhodamine B assay; conditions: OVCAR-5, 48 h, read-out: Activity
# UACC-257 = experiment: Growth inhibition of human UACC257 cells after 48 hrs by sulforhodamine B assay; conditions: UACC-257, 48 h
# Procedure, shortened: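 NCI 60-line panel. Cells were grown in medium with 5% fetal calf serum and 2 mM L-glutamine and preincubated 24 h in plates. Compound in DMSO was added at 10^-4 to 10^-8 M (five 10-fold levels), with continuous exposure for 48 h. Growth was read by SRB protein staining. GI50 is the concentration giving 50% reduction in net protein increase versus control cells.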
# SK-MEL-28 = experiment: Growth inhibition of human SK-MEL-28 cells after 48 hrs by sulforhodamine B assay; conditions: SK-MEL-28, 48 h; for CC50: read-out: LC50 (the source's name)
# Procedure, shortened: (§1)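 NCI 60-cell-line panel. Cells were grown in medium with 5% fetal calf serum and 2 mM L-glutamine, then preincubated 24 h in plates. Compounds were added from DMSO at five 10-fold concentrations from 100 to 0.01 µM and left on cells continuously for 48 h. Cell growth was read by sulforhodamine B protein stain. GI50 is the concentration that halves net protein increase relative to control cells.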
# LOX IMVI [2] = experiment: Growth inhibition of human LOXIMVI cells after 48 hrs by sulforhodamine B assay; conditions: for CC50: read-out: LC50 (the source's name)
# Procedure, shortened: (§2)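 NCI 60-cell-line panel grown in RPMI-type medium with 5% fetal calf serum and 2 mM L-glutamine. Cells preincubated 24 h, then exposed continuously for 48 h to compound in DMSO at 10^-4 to 10^-8 M (five 10-fold levels). Growth read by SRB protein stain. GI50 is the concentration giving a 50% reduction in net protein increase relative to control cells.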
# HCT-15 = experiment: Growth inhibition of human HCT15 cells after 48 hrs by sulforhodamine B assay; conditions: HCT-15, 48 h; procedure, shortened: as §2
# [3] = Growth inhibition of human Hs 578T cells after 48 hrs by sulforhodamine B assay; procedure, shortened: as §2
# SN12C [4] = experiment: Growth inhibition of human SN12C cells after 48 hrs by sulforhodamine B assay
# Procedure, shortened: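 Part of the NCI 60-cell-line panel. Cells were grown in 1640 medium with 5% fetal calf serum and 2 mM L-glutamine, then preincubated 24 h before compound was added. Compounds in DMSO were tested at five concentrations (100, 10, 1, 0.1, 0.01 µM) with 48 h continuous exposure. Read-out was SRB protein staining; GI50 is the concentration halving the net protein increase versus control.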
# [5] = Growth inhibition of human Hs 578T cells assessed as cell growth at 10 uM after 48 hrs by sulforhodamine B assay; conditions: read-out: Activity
# HOP-92 = experiment: Growth inhibition of human HOP92 cells assessed as cell growth at 10 uM after 48 hrs by sulforhodamine B assay; conditions: HOP-92, 48 h, read-out: Activity
# MDA-MB-435 = experiment: Growth inhibition of human MDA-MB-435 cells assessed as cell growth at 10 uM after 48 hrs by sulforhodamine B assay; conditions: MDA-MB-435, 48 h, read-out: Activity
# Malme-3M = experiment: Growth inhibition of human MALME-3M cells after 48 hrs by sulforhodamine B assay; conditions: for CC50: read-out: LC50 (the source's name); procedure, shortened: as §2
# LOX IMVI [6] = experiment: Growth inhibition of human LOXIMVI cells assessed as cell growth at 10 uM after 48 hrs by sulforhodamine B assay; conditions: read-out: Activity
# Rattus norvegicus = experiment: Antiinflammatory activity in Wistar rat assessed as inhibition of carrageenan-induced paw edema at 0.05 mmol/kg, po administered 30 mins prior challenge measured after 3 hrs
# Procedure, shortened: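 Wistar rats of either sex, 150–175 g, fasted 16 h, 6 per group. Dosed orally at 0.05 mmol/kg, suspended in 1% CMC in water (10 ml/kg). 30 min later, 0.1 ml of 1% carrageenan in saline injected subplantar into the left hind paw. Paw volume read by plethysmometer at 0, 3 and 5 h. % inhibition = (1 − Vt/Vc) × 100 against the vehicle group.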
# MDA-MB-468 = experiment: Growth inhibition of human MDA-MB-468 cells after 48 hrs by sulforhodamine B assay; conditions: MDA-MB-468, 48 h; procedure, shortened: as §1
# 786-0 = experiment: Growth inhibition of human 786-0 cells assessed as cell growth at 10 uM after 48 hrs by sulforhodamine B assay; conditions: 786-0, 48 h, read-out: Activity
# SN12C [7] = experiment: Growth inhibition of human SN12C cells assessed as cell growth at 10 uM after 48 hrs by sulforhodamine B assay; conditions: read-out: Activity
# SNB-75 = experiment: Growth inhibition of human SNB75 cells after 48 hrs by sulforhodamine B assay; conditions: SNB-75, 48 h; for CC50: read-out: LC50 (the source's name); procedure, shortened: as §1
# OVCAR-3 = experiment: Growth inhibition of human OVCAR3 cells after 48 hrs by sulforhodamine B assay; conditions: OVCAR-3, 48 h; procedure, shortened: as §1
# PC-3 [8] = experiment: Growth inhibition of human PC3 cells after 48 hrs by sulforhodamine B assay; conditions: PC-3, 48 h; procedure, shortened: as §1
# [9] = Growth inhibition of human HCC2998 cells assessed as cell growth at 10 uM after 48 hrs by sulforhodamine B assay; conditions: HCC 2998, 48 h, read-out: Activity
# OVCAR-5 [10] = experiment: Growth inhibition of human OVCAR5 cells after 48 hrs by sulforhodamine B assay; conditions: OVCAR-5, 48 h; for CC50: read-out: LC50 (the source's name); procedure, shortened: as §1
# NCI-H226 = experiment: Growth inhibition of human NCI-H226 cells assessed as cell growth at 10 uM after 48 hrs by sulforhodamine B assay; conditions: NCI-H226, 48 h, read-out: Activity
# PC-3 [11] = experiment: Growth inhibition of human PC3 cells assessed as cell growth at 10 uM after 48 hrs by sulforhodamine B assay; conditions: PC-3, 48 h, read-out: Activity
# M14 = experiment: Growth inhibition of human M14 cells assessed as cell growth at 10 uM after 48 hrs by sulforhodamine B assay; conditions: M14, 48 h, read-out: Activity
# SK-MEL-2 = experiment: Growth inhibition of human SK-MEL-2 cells after 48 hrs by sulforhodamine B assay; conditions: SK-MEL-2, 48 h; procedure, shortened: as §1
# DU-145 = experiment: Growth inhibition of human DU145 cells after 48 hrs by sulforhodamine B assay; conditions: DU-145, 48 h; for CC50: read-out: LC50 (the source's name); procedure, shortened: as §2
# COLO 205 = experiment: Growth inhibition of human COLO205 cells after 48 hrs by sulforhodamine B assay; conditions: COLO 205, 48 h; for CC50: read-out: LC50 (the source's name); procedure, shortened: as §2
# SK-OV-3 = experiment: Growth inhibition of human SKOV3 cells after 48 hrs by sulforhodamine B assay; conditions: SK-OV-3, 48 h; procedure, shortened: as §1
structure (smiles),measurement,setting,value
Cc1cc(O)ccc1C1=NN(c2ccc(S(C)(=O)=O)cc2)C(=O)CC1,growth at 10 µM,OVCAR-5 [1],98%
same,GI50,UACC-257,5.65 µM
same,LC50 (concentration killing 50% of cells),UACC-257,> 100 µM
same,TGI,UACC-257,> 100 µM
same,GI50,SK-MEL-28,9.56 µM
same,TGI,SK-MEL-28,> 100 µM
same,CC50,SK-MEL-28,> 100 µM
same,GI50,LOX IMVI [2],7.25 µM
same,TGI,LOX IMVI [2],> 100 µM
same,CC50,LOX IMVI [2],> 100 µM
same,GI50,HCT-15,7.91 µM
same,LC50,HCT-15,> 100 µM
same,TGI,HCT-15,> 100 µM
same,GI50,[3],4.15 µM
same,LC50 (concentration giving 50% net cell kill),[3],> 100 µM
same,TGI,[3],> 100 µM
same,GI50,SN12C [4],7.18 µM
same,LC50,SN12C [4],> 100 µM
same,TGI,SN12C [4],> 100 µM
same,growth at 10 µM,[5],87%
same,growth at 10 µM,HOP-92,92.8%
same,growth at 10 µM,MDA-MB-435,-8.25%
same,GI50,Malme-3M,5.37 µM
same,TGI,Malme-3M,> 100 µM
same,CC50,Malme-3M,> 100 µM
same,growth at 10 µM,LOX IMVI [6],67.5%
same,inhibition in vivo at 50 µmol/kg,Rattus norvegicus,33.3%
same,GI50,MDA-MB-468,11 µM
same,LC50 (concentration killing 50% of cells),MDA-MB-468,> 100 µM
same,TGI,MDA-MB-468,44.3 µM
same,growth at 10 µM,786-0,84.1%
same,growth at 10 µM,SN12C [7],90.3%
same,GI50,SNB-75,5.53 µM
same,TGI,SNB-75,> 75.2 µM
same,CC50,SNB-75,> 100 µM
same,GI50,OVCAR-3,3.41 µM
same,"LC50 (lethal concentration, 50% net cell kill)",OVCAR-3,> 100 µM
same,TGI,OVCAR-3,9.44 µM
same,GI50,PC-3 [8],14.8 µM
same,LC50,PC-3 [8],> 100 µM
same,TGI,PC-3 [8],> 100 µM
same,growth at 10 µM,[9],78.6%
same,GI50,OVCAR-5 [10],53.8 µM
same,TGI,OVCAR-5 [10],> 100 µM
same,CC50,OVCAR-5 [10],> 100 µM
same,growth at 10 µM,NCI-H226,93.3%
same,growth at 10 µM,PC-3 [11],77.9%
same,growth at 10 µM,M14,49.2%
same,GI50,SK-MEL-2,3.48 µM
same,LC50,SK-MEL-2,> 100 µM
same,TGI,SK-MEL-2,32.8 µM
same,GI50,DU-145,24.7 µM
same,TGI,DU-145,> 100 µM
same,CC50,DU-145,> 100 µM
same,GI50,COLO 205,6.62 µM
same,TGI,COLO 205,74.4 µM
same,CC50,COLO 205,> 100 µM
same,GI50,SK-OV-3,9.77 µM
same,LC50,SK-OV-3,> 100 µM
same,TGI,SK-OV-3,> 100 µM
CCc1ccc(C2=NN(c3ccc(S(C)(=O)=O)cc3)C(=O)CC2)cc1,growth at 10 µM,OVCAR-5 [1],48.7%
same,GI50,UACC-257,3.3 µM
same,LC50 (concentration killing 50% of cells),UACC-257,> 100 µM
same,TGI,UACC-257,61.5 µM
same,GI50,SK-MEL-28,1.84 µM
same,TGI,SK-MEL-28,> 100 µM
same,CC50,SK-MEL-28,> 100 µM
same,GI50,LOX IMVI [2],3.5 µM
same,TGI,LOX IMVI [2],> 100 µM
same,CC50,LOX IMVI [2],> 100 µM
same,GI50,HCT-15,1.9 µM
same,LC50,HCT-15,> 100 µM
same,TGI,HCT-15,> 100 µM
same,GI50,[3],0.83 µM
same,LC50 (concentration giving 50% net cell kill),[3],> 100 µM
same,TGI,[3],6.89 µM
same,GI50,SN12C [4],4.81 µM
same,LC50,SN12C [4],> 100 µM
same,TGI,SN12C [4],> 100 µM
same,growth at 10 µM,[5],-0.67%
same,growth at 10 µM,HOP-92,68.6%
same,growth at 10 µM,MDA-MB-435,-24.3%
same,GI50,Malme-3M,6.8 µM
same,TGI,Malme-3M,> 67.6 µM
same,CC50,Malme-3M,> 100 µM
same,growth at 10 µM,LOX IMVI [6],35%
same,inhibition in vivo at 50 µmol/kg,Rattus norvegicus,46.7%
same,GI50,MDA-MB-468,3.75 µM
same,LC50 (concentration killing 50% of cells),MDA-MB-468,> 100 µM
same,TGI,MDA-MB-468,31.2 µM
same,growth at 10 µM,786-0,36.5%
same,growth at 10 µM,SN12C [7],31.4%
same,GI50,SNB-75,1.32 µM
same,TGI,SNB-75,> 7.89 µM
same,CC50,SNB-75,> 100 µM
same,GI50,OVCAR-3,0.93 µM
same,"LC50 (lethal concentration, 50% net cell kill)",OVCAR-3,> 100 µM
same,GI50,PC-3 [8],2.76 µM
same,LC50,PC-3 [8],> 100 µM
same,TGI,PC-3 [8],> 100 µM
same,growth at 10 µM,[9],46.6%
same,GI50,OVCAR-5 [10],8.51 µM
same,TGI,OVCAR-5 [10],> 100 µM
same,CC50,OVCAR-5 [10],> 100 µM
same,growth at 10 µM,NCI-H226,69.1%
same,growth at 10 µM,PC-3 [11],56.6%
same,growth at 10 µM,M14,5.99%
same,GI50,SK-MEL-2,0.9 µM
same,LC50,SK-MEL-2,> 100 µM
same,TGI,SK-MEL-2,> 100 µM
same,GI50,DU-145,5.66 µM
same,TGI,DU-145,> 100 µM
same,CC50,DU-145,> 100 µM
same,GI50,COLO 205,1.02 µM
same,TGI,COLO 205,12.6 µM
same,CC50,COLO 205,83.8 µM
same,GI50,SK-OV-3,2.44 µM
same,LC50,SK-OV-3,> 100 µM
same,TGI,SK-OV-3,19.6 µM
O=c1[nH]cc(F)c(=O)[nH]1 [FLUOROURACIL],GI50,UACC-257,3.55 µM
same,GI50,SK-MEL-28,1.03 µM
same,GI50,LOX IMVI [2],0.24 µM
same,GI50,HCT-15,0.11 µM
same,GI50,[3],9.77 µM
same,GI50,SN12C [4],0.49 µM
same,GI50,Malme-3M,0.05 µM
same,GI50,SNB-75,78.7 µM
same,GI50,OVCAR-3,0.01 µM
same,GI50,PC-3 [8],2.36 µM
same,GI50,OVCAR-5 [10],10.9 µM
same,GI50,SK-MEL-2,56.7 µM
same,GI50,DU-145,0.36 µM
same,GI50,COLO 205,0.15 µM
same,GI50,SK-OV-3,21.8 µM
